In the array DNA melting data of Ke et al. (doi:10.1101/2024.01.08.574731):

How the values were obtained:
[1] = folding enthalpy; higher = less favourable; fluorescence melt of hairpins on a sequencing array, two-state fit; conditions: sodium 0.088 M
Procedure, shortened: (§1)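 In 50 mM Na-HEPES pH 8.0 containing 25 mM NaCl, hairpins from the library on a sequenced MiSeq flow cell were imaged for Cy3 fluorescence at 2.5 °C steps up to 60 °C, with Cy3 and quencher oligos annealed. After normalisation to pre-quench Cy3 and to control constructs, two-state fits with bootstrapping gave melting temperature and folding enthalpy. Four replicates were combined by inverse-variance weighting, and fitted temperatures were shifted up by 9.35 °C to match UV melts.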

[2] = melting temperature; fluorescence melt of hairpins on a sequencing array, two-state fit, raised by 9.35 °C to match UV melts; conditions: sodium 0.088 M
Procedure, shortened: as §1

Sequence: GGCATCGAAAGATCAGCC ((((((....)))..)))
- folding enthalpy [1]: -25 kcal/mol
- Tm [2]: 39.2 °C

Sequence: GGCATCGAAAGATCCGCC ((((((....)))..)))
- folding enthalpy [1]: -19.2 kcal/mol
- Tm [2]: 49.3 °C

Sequence: GGCATCGAAAGATGGCC ((((((....))).)))
- folding enthalpy [1]: -20.1 kcal/mol
- Tm [2]: 58.4 °C

Sequence: GGCATCGAAAGATTAGCC ((((((....)))..)))
- folding enthalpy [1]: -28.2 kcal/mol
- Tm [2]: 43.7 °C

Sequence: GGCATCGGAAACGATACC ((.((((....)))).))
- folding enthalpy [1]: -27.1 kcal/mol
- Tm [2]: 45.6 °C

Sequence: GGCATCGGAAACGATGTC (.(((((....))))).)
- folding enthalpy [1]: -42.1 kcal/mol
- Tm [2]: 55.9 °C

Sequence: GGCATCGGAAACGGTGTC (.((.((....)).)).)
- folding enthalpy [1]: -25.7 kcal/mol
- Tm [2]: 44.8 °C

Sequence: GGCATGGGAAACCATACC ((.((((....)))).))
- folding enthalpy [1]: -26.2 kcal/mol
- Tm [2]: 41 °C

Sequence: GGCATTCGAAAGAAAGCC (((.(((....))).)))
- folding enthalpy [1]: -40.4 kcal/mol
- Tm [2]: 50.5 °C

Sequence: GGCATTCGAAAGAAGGCC (((.(((....))).)))
- folding enthalpy [1]: -41.7 kcal/mol
- Tm [2]: 60.4 °C

Sequence: GGCCAAACGAAAGTTGCC (((..(((....))))))
- folding enthalpy [1]: -22.6 kcal/mol
- Tm [2]: 44 °C

Sequence: GGCCAAGGAAACCTGGCC (((((.(....).)))))
- folding enthalpy [1]: -42.3 kcal/mol
- Tm [2]: 57.3 °C

Sequence: GGCCACCCGAAAGGGGCC (((..(((....))))))
- folding enthalpy [1]: -23.2 kcal/mol
- Tm [2]: 61.3 °C

Sequence: GGCCACGAAAGTGGCGCC ((((((....)))..)))
- folding enthalpy [1]: -7.19 kcal/mol
- Tm [2]: 65.5 °C

Sequence: GGCCACGAAAGTGTGCC ((((((....))).)))
- folding enthalpy [1]: -25.9 kcal/mol
- Tm [2]: 64 °C

Sequence: GGCCACGCGAAAGCGGCC (((..(((....))))))
- folding enthalpy [1]: -19 kcal/mol
- Tm [2]: 62.5 °C

Sequence: GGCCAGCGAAAGCTGCC (((.(((....))))))
- folding enthalpy [1]: -16 kcal/mol
- Tm [2]: 60 °C

Sequence: GGCCAGCGAAAGCTTGCC (((.(((....))).)))
- folding enthalpy [1]: -50.7 kcal/mol
- Tm [2]: 55.5 °C

Sequence: GGCCAGGCGAAAGCCGCC (((..(((....))))))
- folding enthalpy [1]: -13.9 kcal/mol
- Tm [2]: 58.4 °C

Sequence: GGCCAGGGAAACCCGGCC ((((.((....)).))))
- folding enthalpy [1]: -40.9 kcal/mol
- Tm [2]: 62.1 °C

Sequence: GGCCATCGAAAGATCGCC (((.(((....))).)))
- folding enthalpy [1]: -33.6 kcal/mol
- Tm [2]: 46.8 °C

Sequence: GGCCATGGAAACATAGCC (((.(((....))).)))
- folding enthalpy [1]: -31.5 kcal/mol
- Tm [2]: 40.8 °C

Sequence: GGCCATGGAAACATGGTC (.(((((....))))).)
- folding enthalpy [1]: -36.2 kcal/mol
- Tm [2]: 54.9 °C

Sequence: GGCCCAGGAAACCGAGCC (((.(.(....).).)))
- folding enthalpy [1]: -15.7 kcal/mol
- Tm [2]: 36.9 °C

Sequence: GGCCCAGGAAACTGAGCC (((.(((....))).)))
- folding enthalpy [1]: -32.4 kcal/mol
- Tm [2]: 49 °C

Sequence: GGCCCCGAAAGGGAAGCC ((((((....)))..)))
- folding enthalpy [1]: -28.2 kcal/mol
- Tm [2]: 55.4 °C

Sequence: GGCCCCGAAAGGGCGCC ((((((....))).)))
- folding enthalpy [1]: -18.5 kcal/mol
- Tm [2]: 68.6 °C

Sequence: GGCCCCGAAAGGGCGGCC ((((((....)))..)))
- folding enthalpy [1]: -16.9 kcal/mol
- Tm [2]: 64.7 °C

Sequence: GGCCCCGAAAGGGTGGCC ((((((....)))..)))
- folding enthalpy [1]: -22.7 kcal/mol
- Tm [2]: 61.6 °C

Sequence: GGCCCCGGAAACGAGGCC ((((.((....)).))))
- folding enthalpy [1]: -38.4 kcal/mol
- Tm [2]: 57.5 °C

Sequence: GGCCCGGCGAAAGCCGCC (((..(((....))))))
- folding enthalpy [1]: -7.68 kcal/mol
- Tm [2]: 37 °C

Sequence: GGCCCGGGAAACCGAGCC (((.(((....))).)))
- folding enthalpy [1]: -46 kcal/mol
- Tm [2]: 54.2 °C

Sequence: GGCCCTACGAAAGTAGCC (((..(((....))))))
- folding enthalpy [1]: -15.3 kcal/mol
- Tm [2]: 31 °C

Sequence: GGCCCTGCGAAAGCAGCC (((..(((....))))))
- folding enthalpy [1]: -8.71 kcal/mol
- Tm [2]: 36.9 °C

Sequence: GGCCCTGGAAACGGGGTC (.(((.(....).))).)
- folding enthalpy [1]: -30.9 kcal/mol
- Tm [2]: 49 °C

Sequence: GGCCGACGAAAGTCGCC (((.(((....))))))
- folding enthalpy [1]: -14.4 kcal/mol
- Tm [2]: 60.2 °C

Sequence: GGCCGAGGAAACTCGGTC (.(((((....))))).)
- folding enthalpy [1]: -31.4 kcal/mol
- Tm [2]: 64.4 °C

Sequence: GGCCGCGAAAGCGACGCC ((((((....)))..)))
- folding enthalpy [1]: -16.9 kcal/mol
- Tm [2]: 66.4 °C

Sequence: GGCCGCGAAAGCGTAGCC ((((((....)))..)))
- folding enthalpy [1]: -22.5 kcal/mol
- Tm [2]: 61 °C

Sequence: GGCCGGCCGAAAGGCGCC (((..(((....))))))
- folding enthalpy [1]: -15.1 kcal/mol
- Tm [2]: 57.3 °C

Sequence: GGCCGGGCGAAAGCCGCC (((..(((....))))))
- folding enthalpy [1]: -18.1 kcal/mol
- Tm [2]: 57.7 °C

Sequence: GGCCGGGGAAACCTGGCC ((((.((....)).))))
- folding enthalpy [1]: -38.4 kcal/mol
- Tm [2]: 68 °C

Sequence: GGCCGGGGAAACTCGGCC (((((.(....).)))))
- folding enthalpy [1]: -40 kcal/mol
- Tm [2]: 68.4 °C

Sequence: GGCCGGTCGAAAGACGCC (((..(((....))))))
- folding enthalpy [1]: -21.9 kcal/mol
- Tm [2]: 48.4 °C

Sequence: GGCCGTCGAAAGACAGCC (((.(((....))).)))
- folding enthalpy [1]: -35.1 kcal/mol
- Tm [2]: 58.4 °C

Sequence: GGCCGTGGAAACACAGCC (((.(((....))).)))
- folding enthalpy [1]: -36.8 kcal/mol
- Tm [2]: 50.1 °C

Sequence: GGCCTAGGAAACTAGGTC (.(((((....))))).)
- folding enthalpy [1]: -33.7 kcal/mol
- Tm [2]: 51.6 °C

Sequence: GGCCTCGAAAGAGATGCC ((((((....)))..)))
- folding enthalpy [1]: -24.1 kcal/mol
- Tm [2]: 46.8 °C

Sequence: GGCCTCGAAAGAGCCGCC ((((((....)))..)))
- folding enthalpy [1]: -20.3 kcal/mol
- Tm [2]: 57.2 °C

Sequence: GGCCTCGAAAGAGGGGCC ((((((....)))..)))
- folding enthalpy [1]: -23 kcal/mol
- Tm [2]: 54.9 °C

Sequence: GGCCTCGCGAAAGCGGCC (((..(((....))))))
- folding enthalpy [1]: -17.5 kcal/mol
- Tm [2]: 59.4 °C

Sequence: GGCCTCGGAAACAAGGCC (((((.(....).)))))
- folding enthalpy [1]: -34.5 kcal/mol
- Tm [2]: 51.9 °C

Sequence: GGCCTCGGAAACGAGGTC (.(((((....))))).)
- folding enthalpy [1]: -28.2 kcal/mol
- Tm [2]: 64.7 °C

Sequence: GGCCTGACGAAAGTCGCC (((..(((....))))))
- folding enthalpy [1]: -16.3 kcal/mol
- Tm [2]: 44 °C

Sequence: GGCCTGGCGAAAGCCGCC (((..(((....))))))
- folding enthalpy [1]: -15.5 kcal/mol
- Tm [2]: 48.7 °C

Sequence: GGCCTGGGAAACCAGGTC (.(((((....))))).)
- folding enthalpy [1]: -33 kcal/mol
- Tm [2]: 58.5 °C

Sequence: GGCCTTGGAAACAAAGCC (((.(((....))).)))
- folding enthalpy [1]: -25.8 kcal/mol
- Tm [2]: 38.9 °C

Sequence: GGCCTTGGAAACGAGGTC (.(((.(....).))).)
- folding enthalpy [1]: -31.3 kcal/mol
- Tm [2]: 43.2 °C

Sequence: GGCGAACGAAAGTTGCC (((.(((....))))))
- folding enthalpy [1]: -36.5 kcal/mol
- Tm [2]: 56.9 °C

Sequence: GGCGACCCGAAAGGGGCC (((..(((....))))))
- folding enthalpy [1]: -13.1 kcal/mol
- Tm [2]: 54.6 °C

Sequence: GGCGACGAAAGTCATGCC ((((((....)))..)))
- folding enthalpy [1]: -27.2 kcal/mol
- Tm [2]: 52.5 °C

Sequence: GGCGACGAAAGTCGAGCC ((((((....)))..)))
- folding enthalpy [1]: -15.9 kcal/mol
- Tm [2]: 55.8 °C

Sequence: GGCGACGAAAGTCGCGCC ((((((....)))..)))
- folding enthalpy [1]: -6.6 kcal/mol
- Tm [2]: 65.8 °C

Sequence: GGCGACGAAAGTCTAGCC ((((((....)))..)))
- folding enthalpy [1]: -28.6 kcal/mol
- Tm [2]: 54.5 °C

Sequence: GGCGACGGAAACATCGCC (((((.(....).)))))
- folding enthalpy [1]: -42.6 kcal/mol
- Tm [2]: 55.4 °C

Sequence: GGCGACGGAAACGTCACC ((.((((....)))).))
- folding enthalpy [1]: -33.5 kcal/mol
- Tm [2]: 54.7 °C

Sequence: GGCGACTCGAAAGAGGCC (((..(((....))))))
- folding enthalpy [1]: -16.9 kcal/mol
- Tm [2]: 49.7 °C

Sequence: GGCGAGCGAAAGCTAGCC (((.(((....))).)))
- folding enthalpy [1]: -42.2 kcal/mol
- Tm [2]: 68.7 °C
